From PubChem
This excerpt belongs to a sample that is enriched for hits.
Calb FLC: C. albicans growth inhibition with fluconazole, primary screen, CaCi-2 strain, Alamar Blue fluorescence; growth inhibition, % (concentration not given with the values); 0.57% of 300,000 active; C. albicans CaCi-2 (fluconazole-resistant clinical isolate) + fluconazole, 48 h;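 active = growth inhibition above about 58% in most replicates, limit read from the data, passing the limit was not always enough; inconclusive = exactly half the replicates above a set limit; inactive = most replicates below a set limit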;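 also: all wells also contain fluconazole at 8 µg/ml as a sub-toxic cotreatment; 0% = median of DMSO wells and 100% = median of geldanamycin control wells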
NALP1 inh: NALP1 inflammasome inhibitors in reconstituted yeast, colorimetric, S. cerevisiae, triplicate retest; S. cerevisiae NALP1/ASC/caspase-1 growth, X-gal OD620, 72 h; 0.61% of 280,000 active; AID 2071, 2009; inhibition, % at 10 µM; in the data active = inhibition mostly above about 24%, no sharp cut-off; inactive = mostly below about 32%
PolyA inhibitor: polyadenylation inhibitors in yeast reporter cells, primary screen, luminescence, S. cerevisiae. S. cerevisiae SKY197-pL101 polyadenylation reporter, beta-gal luminescence; efflux-impaired pdr1/pdr3 knockout yeast; score 100 = 6 SD above DMSO. activity score, % at 12 µM. 0.02% of 300,000 active. AID 1875, 2009;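 active = lowest replicate activity score at least 50, where 100 means six control SD above control mean; inconclusive = lowest score under 50 but half or more replicates reach 50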;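 also: yeast exposed to compound for 9 h at 30 °C; higher score means more reporter readthrough which indicates perturbed polyadenylation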
L major viab: Leishmania major promastigote growth inhibition, primary screen. Leishmania major promastigotes, resazurin fluorescence viability. 9% of 200,000 active. inhibition, % at 10 µM; in the data active = inhibition above about 50%;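 also: promastigotes grown with compound for 44 hours at 28 °C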
T cruzi repl: inhibitors of intracellular T. cruzi growth, primary screen, luminescence, NIH3T3 host cells. T. cruzi beta-gal in NIH3T3, 90 h. inhibition, % (no concentration beside the values). 1.4% of 300,000 active. AID 1885, 2009;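 active = mean inhibition across valid replicates above about 55%, limit read from the data; inconclusive = mean below that limit but half or more replicates reach it; inactive = mean below it, under half of replicates reach it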;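 also: signal also drops with host cell toxicity which is not excluded here; 0% = plate median of DMSO wells and 100% = zero luminescence signal; higher percent means less beta-gal luminescence so fewer parasites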
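compound dosing = single 50 nL compound addition per well in DMSO | material = NIH/3T3 host cells with β-galactosidase reporter T. cruzi | input = 5,000 host fibroblasts per well | timing = ≥90 h infection period, 3 h prior cell attachment | read-out basis = percent inhibition of parasite-derived β-gal signal | detection = GalScreen β-gal luminescence, detergent lysis, 60 min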
NALP3 yeast inh: NALP3 inflammasome inhibitors in reconstituted yeast, primary screen, luminescence, uHTS | inhibition, % at 10 µM | 0.39% of 330,000 active | AID 2825, 2010 | Yeast reconstituted NLRP3/ASC/caspase-1, beta-gal luminescence, 24 h;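 active = inhibition of 50% or more; inactive = inhibition below 50%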;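 also: plate controls were induced DMSO wells for no effect and uninduced yeast grown without galactose for full effect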
* = called active by the depositor.

How did COc1ccc(NC(=O)COc2ccc(CNCCCN3CCOCC3)cc2OC)cc1 do in these assays?
Calb FLC: -9; NALP1 inh: 20; PolyA inhibitor: 1; L major viab: -2; T cruzi repl: 29; NALP3 yeast inh: 19

What do the screens show for `CCCOc1ccc(N2C(=O)CC(N(CCOC34CC5CC(CC(C5)C3)C4)C(C)=O)C2=O)cc1` (configuration not stated)?
Calb FLC: -10; NALP1 inh: 8; PolyA inhibitor: 0; L major viab: 12; T cruzi repl: 12; NALP3 yeast inh: 7

Results for Cc1cc(Br)ccc1OCCCCN1CCC(C)CC1 ?
Calb FLC: 13; NALP1 inh: 56*; PolyA inhibitor: -59; L major viab: 100*; T cruzi repl: 53; NALP3 yeast inh: 12

Results for Cc1ccccc1Nc1nc(N)nc(COC(=O)c2cccc(S(=O)(=O)N(C)C)c2)n1 ?
Calb FLC: 0; NALP1 inh: 32; PolyA inhibitor: -4; L major viab: 66*; T cruzi repl: -6; NALP3 yeast inh: 3

Results for CN1CCN(C(=O)CSc2nc(-c3cccs3)ccc2C#N)CC1 ?
Calb FLC: 0; PolyA inhibitor: 17; L major viab: 95*; T cruzi repl: 8; NALP3 yeast inh: -3

What do the screens show for `COc1ccc(CNC(=O)C(=O)NCC2OCCCN2S(=O)(=O)c2cccs2)cc1` (configuration not stated)?
Calb FLC: -2; NALP1 inh: 0; PolyA inhibitor: 4; T cruzi repl: 15; NALP3 yeast inh: 4

How did COc1ccc(N2CCN(C(CNC(=O)C(C)(C)C)c3cccnc3)CC2)cc1 (configuration not stated) do in these assays?
Calb FLC: 3; NALP1 inh: 22; PolyA inhibitor: -3; L major viab: 10; T cruzi repl: 22; NALP3 yeast inh: 27

How did Cc1ccc(-n2cc(-c3ccccc3)c3c(NN4CCOCC4)ncnc32)cc1 do in these assays?
Calb FLC: 1; NALP1 inh: 14; PolyA inhibitor: -22; L major viab: 81*; T cruzi repl: 5; NALP3 yeast inh: 15

Results for O=C(NC(=S)Nc1ccc(Cc2ccncc2)cc1)c1ccc(F)cc1 ?
Calb FLC: 9; NALP1 inh: 15; PolyA inhibitor: -23; L major viab: -1; T cruzi repl: 12; NALP3 yeast inh: 11

What do the screens show for `CCOC(=O)c1[nH]c2cc(OC)c(OC)cc2c1NC(=O)CN(C)C1CCCCC1`?
Calb FLC: 9; NALP1 inh: 15; PolyA inhibitor: -9; L major viab: 61*; T cruzi repl: 20; NALP3 yeast inh: -5

What do the screens show for `COc1cc(C(C(=O)NC2CCCCC2)N(C(=O)Cc2c[nH]c3ccccc23)c2ccc(C)cc2)cc(OC)c1OC` (configuration not stated)?
Calb FLC: 50; NALP1 inh: -41; PolyA inhibitor: 10; L major viab: 90*; T cruzi repl: 34; NALP3 yeast inh: -1

How did Cc1ccc(NNC(=O)c2ccno2)cc1C do in these assays?
Calb FLC: 93*; NALP1 inh: 2; PolyA inhibitor: -12; T cruzi repl: 9; NALP3 yeast inh: -9

What do the screens show for `CC(C)n1cnc2c(NCc3ccccc3)cc(N[C@H](C)CO)cc21`?
NALP3 yeast inh: -6

What do the screens show for `CC(C)Oc1cccc(C(=O)C2CCCN(Cc3ccc(Oc4ncccn4)cc3)C2)c1` (configuration not stated)?
Calb FLC: -10; NALP1 inh: -10; PolyA inhibitor: -17; L major viab: 79*; T cruzi repl: 66*; NALP3 yeast inh: 20

How did Cc1oc(C)c2c(=O)ccc3c(c12)OC(N)=C(C#N)C3c1ccc(F)cc1 (configuration not stated) do in these assays?
Calb FLC: 10; NALP1 inh: -5; PolyA inhibitor: -20; L major viab: 60*; T cruzi repl: 6; NALP3 yeast inh: 12

What do the screens show for `Cc1cccc(C)c1NC(=O)CNC(=O)CCNC(=O)c1ccco1`?
NALP3 yeast inh: 19

What do the screens show for `CCOC(=O)C1=C(C)NC2=C(C(=O)c3ccccc32)C1c1ccc([N+](=O)[O-])o1` (configuration not stated)?
Calb FLC: 2; NALP1 inh: 3; PolyA inhibitor: -10; T cruzi repl: 58*; NALP3 yeast inh: 22
